High-throughput results as filed in PubChem.
HDAC3 inhib = human HDAC3 inhibition; inhibition, % at 8.3 µM; actives 0.15% (n = 320,000); recombinant HDAC3, fluorogenic peptide/trypsin coupled, fluorescence; in the data active = inhibition above about 26%, passing the limit was not always enough; inconclusive = no clear call, values can overlap the other calls
Target sequence (O15379 whole entry, looked up): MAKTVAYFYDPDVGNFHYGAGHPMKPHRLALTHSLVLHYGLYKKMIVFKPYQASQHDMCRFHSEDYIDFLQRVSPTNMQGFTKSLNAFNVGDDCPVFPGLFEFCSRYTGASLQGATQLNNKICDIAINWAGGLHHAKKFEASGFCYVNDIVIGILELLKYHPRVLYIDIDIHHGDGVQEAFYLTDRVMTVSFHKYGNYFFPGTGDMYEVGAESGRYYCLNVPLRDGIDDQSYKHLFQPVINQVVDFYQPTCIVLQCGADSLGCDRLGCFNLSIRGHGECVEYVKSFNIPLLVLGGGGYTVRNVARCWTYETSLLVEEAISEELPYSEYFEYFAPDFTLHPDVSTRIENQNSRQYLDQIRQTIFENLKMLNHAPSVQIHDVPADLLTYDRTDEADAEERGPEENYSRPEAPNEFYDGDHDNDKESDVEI
T cruzi repl = blocks replication of Trypanosoma cruzi; actives 1.4% (n = 300,000); T. cruzi beta-gal in NIH3T3, luminescence, 90 h; inhibition, % (test concentration not listed); AID 1885;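 active = mean inhibition across valid replicates above about 55%, limit read from the data; inconclusive = mean below that limit but half or more replicates reach it; inactive = mean below it, under half of replicates reach it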;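 note: signal also drops with host cell toxicity which is not excluded here; 0% = plate median of DMSO wells and 100% = zero luminescence signal; higher percent means less beta-gal luminescence so fewer parasites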
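System: Mouse NIH/3T3 fibroblasts infected with β-gal-expressing T. cruzi Tulahuen C4 | Quantity: NIH/3T3 cells, 5,000 per well | Reagent: 5000 reporter trypomastigotes per well | Dosing: Compound pinned at 50 nL/well, DMSO | Schedule: 3 h host attachment, then at least 90 h co-culture | Detection: GalScreen luminescence, 60 min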
PolyA inhibitor = yeast polyadenylation inhibition | actives 0.02% (n = 300,000) | S. cerevisiae SKY197-pL101 polyadenylation reporter, beta-gal luminescence; efflux-impaired pdr1/pdr3 knockout yeast; score 100 = 6 SD above DMSO | activity score, % at 12 µM;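 active = lowest replicate activity score at least 50, where 100 means six control SD above control mean; inconclusive = lowest score under 50 but half or more replicates reach 50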;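 note: yeast exposed to compound for 9 h at 30 °C; higher score means more reporter readthrough which indicates perturbed polyadenylation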
AI-2 QS modul = Vibrio harveyi AI-2 quorum sensing modulation | Vibrio harveyi JMH597 AI-2 luminescence/OD600 ratio, 9 h; hits give low values; strain lacks LuxN and CqsS sensors; 0 = neutral-control median | activity change, % at 7.5 µM | actives 0.4% (n = 300,000); in the data active = activity change below about -75%, passing the limit was not always enough; inconclusive = no clear call, values can overlap the other calls;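 note: luminescence divided by OD600 gain over 9 h not by final OD600 alone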
Efflux pump mplx = blocks antifungal efflux pumps in multiplex yeast assay | S. cerevisiae Candida pump triplex, Nile Red efflux | inhibition, % at 10 µM | actives 0.44% (n = 330,000);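 active = plate passing quality check with inhibition over a set limit, or well fluorescence over plate mean plus 4 SD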;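 note: Nile Red retained in pooled yeast measured as flow cytometry median fluorescence; 0% = buffer negative control and 100% = Enniatin B positive control; higher means more Nile Red kept so more efflux inhibition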
An asterisk follows results filed as active. Most compounds without a hit are left out; they make up all but 2.2% or so of the library.

Screening C/C(=N\NC(=S)Nc1cccc(C)c1)c1ccco1 returned HDAC3 inhib 7, T cruzi repl 77*, PolyA inhibitor 0, AI-2 QS modul 8 and Efflux pump mplx 0.
Screening COc1ccc(C(=O)N(NC(=O)Oc2ccccc2)C(C)(C)C)cc1 returned T cruzi repl -10, PolyA inhibitor -9, AI-2 QS modul 7 and Efflux pump mplx 0.
`CCS(=O)(=O)c1ccc(O)c(NC(=O)/C=C/c2ccc(Cl)cc2)c1` gave HDAC3 inhib -2, T cruzi repl -4, PolyA inhibitor -4, AI-2 QS modul -83* and Efflux pump mplx 0.
For Oc1[nH]c2ccccc2c1N=NC(=S)NCC1CCCO1 (configuration not stated) the results were HDAC3 inhib 2, T cruzi repl -20, PolyA inhibitor -6, AI-2 QS modul 5 and Efflux pump mplx 0.
For O=C(c1ccc(Oc2cc(Cl)cc(Cl)c2)o1)N1CCCCC1 the results were HDAC3 inhib -3, T cruzi repl 24, PolyA inhibitor -15, AI-2 QS modul 12 and Efflux pump mplx 0.
`Cc1cc2oc(=O)cc(CN3CCN(S(=O)(=O)/C=C/c4ccccc4)CC3)c2cc1C` gave HDAC3 inhib -1, T cruzi repl 66*, PolyA inhibitor 1, AI-2 QS modul 10 and Efflux pump mplx 0.
Cc1ccc(Cn2ncc3c(N4CCN(c5ccccc5C)CC4)ncnc32)cc1 was read as HDAC3 inhib 0, T cruzi repl 59*, PolyA inhibitor -21, AI-2 QS modul 13 and Efflux pump mplx 0.
Screening CN1CCN(CCOc2ccc(Cl)c(Cl)c2)CC1 returned HDAC3 inhib 2, T cruzi repl 56*, PolyA inhibitor 20, AI-2 QS modul 9 and Efflux pump mplx -3.
`O=C(CCNc1ccc(F)cc1)c1cc2ccccc2o1` gave HDAC3 inhib 3, T cruzi repl 73*, PolyA inhibitor 3, AI-2 QS modul -12 and Efflux pump mplx 0.
For CCOc1ccc(C(=O)NC(=S)Nc2ccccc2N2CCC(C)CC2)cc1[N+](=O)[O-] the results were HDAC3 inhib 13, T cruzi repl 55*, PolyA inhibitor -7, AI-2 QS modul 11 and Efflux pump mplx 0.
For COCCOC(=O)C1=C(C)NC(C)=C(C(=O)OC(C)C)C1c1cccc([N+](=O)[O-])c1 (configuration not stated) the results were HDAC3 inhib 4, T cruzi repl 62*, PolyA inhibitor 7, AI-2 QS modul 16 and Efflux pump mplx 0.
CCOC(=O)C(NCCc1ccccc1F)(NC(C)=O)C(F)(F)F (configuration not stated) was read as HDAC3 inhib -1, T cruzi repl -5, PolyA inhibitor 15, AI-2 QS modul 4 and Efflux pump mplx 0.
`COc1ccccc1NS(=O)(=O)c1cc(NC(=O)Nc2cccc(C)c2)ccc1N1CCCCC1` gave HDAC3 inhib 6, T cruzi repl 60*, PolyA inhibitor -3, AI-2 QS modul 26 and Efflux pump mplx 0.
`CCCC(=O)NC(c1ccc2c(c1)OCO2)c1cc(Cl)c2cccnc2c1O` (configuration not stated) gave HDAC3 inhib -2, T cruzi repl 56*, PolyA inhibitor 14, AI-2 QS modul 27 and Efflux pump mplx 0.
Screening CC(Nc1ccc(Cl)cc1)c1cc(Cl)ccc1O (configuration not stated) returned HDAC3 inhib 7, T cruzi repl -8, PolyA inhibitor 15, AI-2 QS modul -13 and Efflux pump mplx 0.
`C/C(=N\NC(=O)Cc1ccc(Cl)cc1)c1ccccc1O` gave HDAC3 inhib 5, T cruzi repl 63*, PolyA inhibitor -8, AI-2 QS modul -24 and Efflux pump mplx 0.
Screening C[C@H]1O[C@@H](n2cc(F)c(=O)[nH]c2=O)[C@H](O)[C@@H]1O returned HDAC3 inhib -3, T cruzi repl -5, PolyA inhibitor -7, AI-2 QS modul -83* and Efflux pump mplx 0.
Screening OC(COCc1ccccc1)CN1CCN(Cc2ccc3c(c2)OCO3)CC1 (configuration not stated) returned HDAC3 inhib 6, T cruzi repl 21, PolyA inhibitor -3, AI-2 QS modul 20 and Efflux pump mplx 0.
N=c1c2c(n(Cc3ccc([N+](=O)[O-])cc3)c3c1CCC3)CCCC2 was read as HDAC3 inhib 0, T cruzi repl 40, PolyA inhibitor -37, AI-2 QS modul 9 and Efflux pump mplx 0.
`Cc1cc(C)c2c(N)c(C(=O)c3ccccc3)sc2n1` gave HDAC3 inhib -2, T cruzi repl 66*, PolyA inhibitor 2, AI-2 QS modul 27 and Efflux pump mplx 0.
`CN(C)c1ncc(CN2CCC(CO)(CCCc3ccccc3)CC2)s1` gave T cruzi repl 56*, PolyA inhibitor 7, AI-2 QS modul -1 and Efflux pump mplx 0.
Cc1nn(Cc2ccc(Cl)cc2)c(C)c1NC(=O)CCCn1nc([N+](=O)[O-])c(Cl)c1C was read as HDAC3 inhib -8, T cruzi repl 57*, PolyA inhibitor -18, AI-2 QS modul 0 and Efflux pump mplx 0.
Screening CCO[C@@H]1OC(C(=O)Nc2ccccc2)=C[C@H](c2ccccc2)[C@H]1CCCO returned HDAC3 inhib 9, T cruzi repl -6, PolyA inhibitor -14, AI-2 QS modul 18 and Efflux pump mplx 0.
CN(C)CCNc1ccc(-c2nn(C)c(=O)c3ccccc23)cc1[N+](=O)[O-] was read as HDAC3 inhib -4, T cruzi repl 72*, PolyA inhibitor -2, AI-2 QS modul 0 and Efflux pump mplx 0.
COc1ccc2c(=O)cc(CO)oc2c1 was read as HDAC3 inhib -6 and Efflux pump mplx 0.
For CN1CCN(CCOc2ccc(Cc3ccccc3)cc2)CC1 the results were HDAC3 inhib 9, T cruzi repl 55*, PolyA inhibitor 15, AI-2 QS modul 6 and Efflux pump mplx 0.
`Brc1cc2ccccc2[n+](Cc2ccccc2)c1` gave HDAC3 inhib 9, T cruzi repl 11, PolyA inhibitor -2, AI-2 QS modul 12 and Efflux pump mplx 0.
O=C(NNC(=O)C1COc2ccccc2O1)c1ccccc1 (configuration not stated) was read as HDAC3 inhib -3, T cruzi repl 6, PolyA inhibitor 4, AI-2 QS modul 7 and Efflux pump mplx 0.
`O=C1CCCN1CCCN=c1c([N+](=O)[O-])nn(-c2ccc(Cl)cc2)n1O` gave T cruzi repl 68*, PolyA inhibitor 14 and AI-2 QS modul 33.
COc1ccc(Nc2nc(-c3cccs3)nc3ccccc23)cc1S(=O)(=O)N1CCOCC1 was read as HDAC3 inhib 6, T cruzi repl 55*, PolyA inhibitor 8, AI-2 QS modul 18 and Efflux pump mplx 0.
For COc1ccc(-c2cccc(NS(=O)(=O)c3cc([N+](=O)[O-])c(C)c([N+](=O)[O-])c3)c2)nn1 the results were T cruzi repl 4, PolyA inhibitor 0, AI-2 QS modul 22 and Efflux pump mplx 0.
